Source: ChEMBL document CHEMBL1146868, “Design, synthesis, and biophysical and biological evaluation of a series of pyrrolobenzodiazepine-poly(N-methylpyrrole) conjugates” (J Med Chem, 2006)

Key:
K562 = test: Cytotoxicity against human K562 cell line after 96 hrs by MTT assay; assay type: functional; details: K562, 96 h
[1] = tested on: Panel NCI-60 (60 carcinoma cell lines); test: Cytotoxicity against human NCI60 cell line […]; assay type: functional; details: for CC50: read-out: LC50 (the source's name)
MCF7 [2] = test: Uptake in human MCF7 cells at 100 uM after 24 hrs; assay type: ADME, cell-based; details: mcf7, 24 h
Method in brief: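 MCF-7 cells were exposed to the conjugates for 24 h, at up to 100 µM. Cellular and nuclear uptake was assessed from intrinsic fluorescence.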

Nucleic Acid = test: Inhibition of DNA transcription at 5 uM; assay type: functional
Method in brief: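 In vitro transcription of a DNA template by a viral RNA polymerase. Read-out is the sites where transcription stops and the amount of full-length 266-nt transcript. Activity is expressed as 50% inhibition of full-length transcript synthesis.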

MCF7 [3] = test: Uptake in human MCF7 cells after <1 hr; assay type: ADME, cell-based; details: mcf7, 1 h

SMILES | GI50 (K562) [nM] | GI50 [1] [nM] | TGI [1] [nM] | CC50 [1] [nM] | Drug uptake (MCF7 [2]) | inhibition (Nucleic Acid) [%] | Drug uptake (MCF7 [3])
COC(=O)CCCOc1cc2c(cc1OC)C(=O)N1CCC[C@H]1C=N2 | 526 | 1740 | 11800 | 46800 | – | – | –
COC(=O)c1cc(NC(=O)c2cc(NC(=O)c3cc(NC(=O)CCOc4cc5c(cc4OC)C(=O)N4CCC[C@H]4C=N5)cn3C)cn2C)cn1C | 346 | 47 | 1760 | 56200 | – | – | –
COC(=O)c1cc(NC(=O)c2cc(NC(=O)c3cc(NC(=O)CCCN(C)C)cn3C)cn2C)cn1C | > 10000 | 72400 | > 100000 | > 100000 | – | – | –
COC(=O)c1cc(NC(=O)c2cc(NC(=O)c3cc(NC(=O)CCCOc4cc5c(cc4OC)C(=O)N4CCC[C@H]4C(=O)N5)cn3C)cn2C)cn1C | > 10000 | 49000 | > 50000 | > 50000 | – | – | –
COC(=O)c1cc(NC(=O)c2cc(NC(=O)c3cc(NC(=O)c4cc(NC(=O)c5cc(NC(=O)c6cc(NC(=O)CCCOc7cc8c(cc7OC)C(=O)N7CCC[C@H]7C=N8)cn6C)cn5C)cn4C)cn3C)cn2C)cn1C | 30 | 8 | 54 | 1900 | Active | 50 | –
COC(=O)c1cc(NC(=O)c2cc(NC(=O)c3cc(NC(=O)c4cc(NC(=O)c5cc(NC(=O)CCCOc6cc7c(cc6OC)C(=O)N6CCC[C@H]6C=N7)cn5C)cn4C)cn3C)cn2C)cn1C | 83 | 9 | 29 | 1260 | Active | 50 | –
COC(=O)c1cc(NC(=O)c2cc(NC(=O)CCCOc3cc4c(cc3OC)C(=O)N3CCC[C@H]3C=N4)cn2C)cn1C | 7.1 | 11 | 120 | 10000 | Active | 50 | –
COC(=O)c1cc(NC(=O)c2cc(NC(=O)c3cc(NC(=O)CCCOc4cc5c(cc4OC)C(=O)N4CCC[C@H]4C=N5)cn3C)cn2C)cn1C | 41 | 15 | 32 | 1070 | Active | 50 | –
COC(=O)c1cc(NC(=O)CCCOc2cc3c(cc2OC)C(=O)N2CCC[C@H]2C=N3)cn1C | 51 | 47 | 323 | 11500 | – | 50 | Active
C=C1C[C@H]2C=Nc3cc(OCCCOc4cc5c(cc4OC)C(=O)N4CC(=C)C[C@H]4C=N5)c(OC)cc3C(=O)N2C1 [SJG-136] | 3.8 | 7.4 | 87.1 | 562 | – | – | –
COC(=O)c1cc(NC(=O)c2cc(NC(=O)c3cc(NC(=O)c4cc(NC(=O)CCCOc5cc6c(cc5OC)C(=O)N5CCC[C@H]5C=N6)cn4C)cn3C)cn2C)cn1C | 47 | 7 | 18 | 1510 | Active | 50 | –
COC(=O)c1cc(NC(=O)c2cc(NC(=O)c3cc(NC=O)cn3C)cn2C)cn1C | > 10000 | 16600 | 44700 | 85100 | – | – | –
